How the values were obtained:
Rattus norvegicus [1] = species on record: Rattus norvegicus; assay: Evaluated for neurotoxicity by inhibition of neuron viability in rat cortical neurons expressed as IC50; format: functional
Outline: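 Cortical neurons were incubated with the compound at various concentrations, and viability was measured by MTT reduction with OD at 600 nm on an ELISA reader. IC50 is the concentration inhibiting neuron viability by 50%. Values are averages of three separate experiments.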

Rattus norvegicus [2] = species on record: Rattus norvegicus; assay: Effective concentration required to inhibit A-beta-40 fibril formation […]; format: functional
Outline: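 Thioflavin-T binding assay of Aβ40 aggregation. Aβ40 (25) was incubated with the compound at various concentrations in 50 mM TBS, pH 7.4, at 37 °C for 2 days. Fluorescence was read at Ex 450/Em 482 and scaled to Aβ40 alone (100%). EC50 is the concentration inhibiting aggregation by 50%. Values are averages of three separate experiments.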

[3] = Therapeutic index expressed as the ratio of IC50 to EC50; details: rat; read-out: Therapeutic index
Outline: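 Therapeutic index = IC50/EC50. IC50 is the concentration inhibiting neuron viability by 50% in the MTT reduction assay on cortical neurons. EC50 is the concentration inhibiting Aβ40 aggregation by 50% in the thioflavin-T assay (25 Aβ40, TBS pH 7.4, 37 °C, 2 days). Both were determined at various compound concentrations in three separate experiments.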

EC50 (Rattus norvegicus [2]) [µM]	Compound	IC50 (Rattus norvegicus [1]) [µM]	selectivity ratio [3]
100	Nc1ccc(/N=N/c2ccc(S(N)(=O)=O)cc2)cc1	> 100	–
56.8	CSc1cc(N)ccc1/N=N/c1ccc(S(N)(=O)=O)cc1	> 100	> 1.76
77.2	NS(=O)(=O)c1ccc(/N=N/c2ccc(NCS(=O)(=O)O)cc2)cc1	> 100	> 1.29
15.1	CCN(CC)CCNc1ccc(/N=N/c2ccc(S(N)(=O)=O)cc2)c2ccccc12	22.1	1.47
12.9	CN(C)c1ccc(/N=N/c2ccc(S(N)(=O)=O)cc2)cc1	> 100	> 7.75

Source: ChEMBL document CHEMBL1147589, “Abeta aggregation inhibitors. Part 1: Synthesis and biological activity of phenylazo benzenesulfonamides” (Bioorg Med Chem Lett, 2004)
